Measured values of several laboratories.
Each line is one published result; the experiments were not run side by side.
Target: Homeodomain-interacting protein kinase 4 (HIPK4, Homo sapiens, UniProt Q8NE63)
Residues used in one study (Q8NE63 1-616): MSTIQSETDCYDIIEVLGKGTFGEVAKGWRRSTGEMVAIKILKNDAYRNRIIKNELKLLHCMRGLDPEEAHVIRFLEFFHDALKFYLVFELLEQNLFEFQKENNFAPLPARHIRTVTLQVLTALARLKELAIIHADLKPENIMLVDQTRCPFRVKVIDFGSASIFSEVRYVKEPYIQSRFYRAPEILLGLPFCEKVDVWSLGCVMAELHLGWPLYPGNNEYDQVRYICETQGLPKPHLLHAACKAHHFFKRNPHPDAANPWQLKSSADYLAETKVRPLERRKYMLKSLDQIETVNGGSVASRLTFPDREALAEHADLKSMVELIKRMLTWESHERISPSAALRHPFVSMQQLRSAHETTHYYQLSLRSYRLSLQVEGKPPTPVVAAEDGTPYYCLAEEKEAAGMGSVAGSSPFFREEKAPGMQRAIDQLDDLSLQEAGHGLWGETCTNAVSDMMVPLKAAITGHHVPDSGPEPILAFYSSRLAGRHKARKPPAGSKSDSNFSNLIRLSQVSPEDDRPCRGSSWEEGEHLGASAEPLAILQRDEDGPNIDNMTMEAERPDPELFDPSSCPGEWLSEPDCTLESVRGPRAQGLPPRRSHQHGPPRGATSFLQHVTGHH

For `Nc1ncc2c(n1)-c1c([nH]c3ccc(C#CC4CC4)cc13)CCCC2`, the remaining binding was 95% (binding; competition with immobilised ligand; 1 µM).
`CC1CCCN1c1nccc(-c2cnn3ncccc23)n1` (stereo not shown) has a remaining binding of 97% (binding; 1 µM).
`Nc1c(C(=O)NCc2ccc(C(=O)NCCCC3CCCCC3)cc2)cnn1-c1ccccc1` has a remaining binding of 100% (cell-free assay; competition with immobilised ligand; 0.1 µM).
The remaining binding of `N[C@@H]1CCN(c2nccc(-c3cnn4ncccc34)n2)C1` is reported as 98% (binding; 1 µM).
`O=C(c1ccc(Nc2ncc(Cl)c(-c3cc4ccccc4s3)n2)cc1)N1CCC(N2CCCC2)CC1` has a remaining binding of 2.5% (binding; competition with immobilised ligand; 1 µM).
The remaining binding of `C[C@@H]1CN(c2cc(-c3n[nH]c4ccc(OC5(C)CC5)cc34)ncn2)C[C@H](C)O1` is reported as 97% (cell-free assay; competition with immobilised ligand; 0.1 µM).
The remaining binding of `c1cncc(-c2cccc(Nc3nccc(NC4CCCCC4)n3)c2)c1` is reported as 22% (binding; competition with immobilised ligand; 10 µM).
`O=C(NCCCN1CCOCC1)c1ccc(Nc2nccc(-c3cc4ccccc4s3)n2)cc1` has a remaining binding of 5.8% (binding; competition with immobilised ligand; 1 µM).
`O=c1nc(-c2ccccn2)sc2ccccc12` gave a remaining binding of 85% (binding; competition with immobilised ligand; 1 µM).
With `CNC(=O)[C@@H]1CC[C@@H](n2c(-c3ccc4cnccc4c3)nc3ccc(C(=O)NCc4cccc(C(N)=O)c4)cc32)C1` the remaining binding was 100% (binding; competition with immobilised ligand; 1 µM).
`CN(CCCC(F)(F)F)c1nccc(-c2cnn3ncccc23)n1` gave a remaining binding of 95% (binding; 1 µM).
`FC(F)(F)Oc1cccc(-c2cnc3ccc(-c4ccncc4)nn23)c1` has a remaining binding of 5.2% (cell-free assay; competition with immobilised ligand; 5 µM).
`CN(C)CC#Cc1ccc(OCCCc2sc(N3CCc4cccc(C(=O)Nc5nc6ccccc6s5)c4C3)nc2C(=O)O)c(F)c1` gave a remaining binding of 100% (cell-free assay; competition with immobilised ligand; 1 µM).
For `C[C@@H]1CCN(c2nccc(-c3cnn4ncccc34)n2)C1`, the remaining binding was 92% (binding; 1 µM).
`CN(C)C(=O)Cn1cc(-c2nc([C@@](C)(c3ccc(-c4cnc(N)nc4)cc3)C3CC3)no2)cn1` has a remaining binding of 70% (cell-free assay; competition with immobilised ligand; 1 µM).
`O=C(NCC1CCOCC1)c1n[nH]cc1NC(=O)c1c(F)cccc1F` has a remaining binding of 78% (binding; competition with immobilised ligand; 1 µM).
The remaining binding of `CN(c1nccc(-c2cnn3ncccc23)n1)C1CC1` is reported as 99% (binding; 1 µM).
`O=C(c1ccc(Nc2ncc(Cl)c(-c3ccc(Cl)s3)n2)cc1)N1CCC(N2CCCC2)CC1` gave a remaining binding of 3.6% (binding; competition with immobilised ligand; 1 µM).
`Cn1cc(Cl)c2c(Oc3c(F)cc(Nc4cc(Cl)nc(N)n4)cc3F)ccnc21` gave a remaining binding of 100% (cell-free assay; competition with immobilised ligand; 0.1 µM).
For `Cc1cnn2ncc(-c3ccnc(N(C)C)n3)c2c1`, the remaining binding was 77% (binding; 1 µM).
With `Cc1cc(C)c(-n2ccn3nc(-c4cccnc4)cc23)cc1NC(=O)c1cc(C#N)cc(S(F)(F)(F)(F)F)c1` the remaining binding was 95.6% (cell-free assay; competition with immobilised ligand; 0.1 µM).
The remaining binding of `c1cnn2ncc(-c3ccnc(N4CCC45COC5)n3)c2c1` is reported as 87% (binding; 1 µM).
